C2C12 statin: suppressors of simvastatin-induced myotoxicity in C2C12 myotubes; ATP luminescence, 48 h; scaled: DMSO 0, geranylgeraniol control 100; rescue of ATP level, % at 7.49 µM; actives 0.78% (n = 330,000);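 active = mean ATP rescue above about 67%, or every replicate alone reaching that limit, limit read from the data, passing the limit was not always enough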;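 note: myotubes were challenged with 10 µM simvastatin during compound exposure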
SUMO Mot1 rescue: inhibitors of SUMOylation pathway: yeast Mot1-301 growth rescue; growth rescue, % at 18.8 µM; actives 1% (n = 320,000); S. cerevisiae Mot1-301 growth rescue, ATP luminescence, 38.5C; percent above DMSO median, 100 means doubled;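 active = every valid replicate shows activation above 250% relative to neutral control wells; inactive = the rest, any valid replicate at or below 250%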;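 note: OY570 slx delta 5 strain wells were the positive control but not used for scaling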
Cneo AK release: Cryptococcus neoformans lysis via adenylate kinase release | actives 0.2% (n = 360,000) | AID 651654 | C. neoformans lysis, adenylate kinase release luminescence, 4 h; normalised: neutral wells 0, clomiphene wells 100 | lysis activity, % at 15 µM;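 active = mean lysis activity across replicates of at least 80%, whatever share of replicates individually reach that level; inactive = mean lysis activity below 80%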
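Material – log-phase Cryptococcus neoformans yeast cells · Input – 5 × 10^6 yeast cells/mL · Medium – fresh YPD growth medium · Doses – single compound concentration per well · Timing – static 4 h at 37 °C with compound, 1 h detection · Detection – adenylate kinase release luminescence · Read-out – signal increase indicating cell lysis · Control set – Clomiphene as positive lysis control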
The depositor's hits bear a star; x = no result shown. Most compounds without a hit are left out; they make up all but 1.5% or so of the library.

SMILES	C2C12 statin	SUMO Mot1 rescue	Cneo AK release
C[C@@H]1CN([C@H](C)CO)C(=O)c2cccc(NC(=O)c3ccncc3)c2O[C@H]1CN(C)C(=O)Nc1ccc(C(F)(F)F)cc1	11	x	82*
O=C(CCn1cccc1)NC1CCCc2ccccc21 (centres undefined)	152*	-10	2
CCCCC(=O)N1CCN(c2nc3ccc(F)cc3s2)CC1	-13	-1	0
CC1(C)C2(C#N)C(N)=NC3(OCCO3)C12C#N (centres undefined)	-2	9	-3
C[C@H](CO)N1C[C@H](C)[C@@H](CN(C)C(=O)Nc2cccc3ccccc23)OCCCC[C@H](C)Oc2ccc(NS(=O)(=O)c3ccccc3)cc2C1=O	x	x	-6
CCc1ccc(-c2nn(-c3ccccc3)cc2C2SCC(=O)N2Cc2ccco2)cc1 (centres undefined)	x	-11	x
Cc1ccc(S(=O)(=O)CCC(=O)Nc2cccc(Cl)c2)cc1	108*	-3	-1
C[C@@H]1CN([C@@H](C)CO)C(=O)c2cc(C#Cc3cccnc3)cnc2O[C@H]1CN(C)Cc1ccc(F)cc1	-7	x	7
COc1ccc(C(=O)N2CCN(c3ccccc3OC)CC2)cc1	0	2	2
CN(C)c1ccnc(Oc2ccc(C(C)(C)C)cc2)c1C#N	-17	356*	-2
Cc1nc(C)c(C(=O)C2=C(O)C(=O)N(CCCn3ccnc3)C2c2ccc(Cl)cc2)s1 (centres undefined)	128*	4	2
CC(c1nc2ccccc2c(=O)[nH]1)N1CCOCC1 (centres undefined)	0	9	-1
CCC1SC2=NC(C)=C(C(=O)OC)C(c3ccc(C(=O)OC)cc3)N2C1=O (centres undefined)	-4	-20	1
CO[C@@H]1CC[C@H]2CCOc3c(C#N)cccc3C(=O)N(C)C[C@H](C)C(=O)N(C)C[C@H]1O2	1	x	62
CC1(C)CC(=O)C2=C(C1)N(c1cccnc1)C(N)=C(C#N)C2c1cccs1 (centres undefined)	x	-9	x
COCCNC(=O)CN(c1ccc(F)cc1)S(=O)(=O)c1ccc2c(c1)OCCO2	6	22	5
CN1C(=O)C2(c3ccccc31)C1CCCC=C1C(C#N)=C(N)C2(C#N)C#N (centres undefined)	155*	-3	3
C[C@H]1CN([C@@H](C)CO)C(=O)c2cc(-c3ccccc3F)cnc2O[C@@H]1CN(C)C(=O)C1CC1	11	x	-1
C[C@H](CO)N1C[C@H](C)[C@@H](CN(C)C(=O)Nc2ccc(F)cc2)Oc2ccc(NC(=O)CCN3CCOCC3)cc2C1=O	12	x	-1
O=C(CN1C2=NCCCN2c2ccccc21)c1ccc(Br)s1	115*	-6	1
C[C@H](CO)N1C[C@H](C)[C@@H](CN(C)C(=O)Nc2ccc(C(F)(F)F)cc2)Oc2ccc(N(C)C)cc2C1=O	-99	x	-1
CC(C#N)(Nc1ccc(Cl)cc1)c1cccnc1 (centres undefined)	x	306*	5
Cc1nc2ccccn2c1-c1nnco1	72*	15	0
COc1cc(C2NC(C(=O)O)Cc3c2[nH]c2ccccc32)cc(OC)c1OC (centres undefined)	-12	0	0
COc1cc(C(=O)NC(=S)Nc2ccccc2N2CCOCC2)cc(OC)c1OC	x	8	80*
SMILES	C2C12 statin	SUMO Mot1 rescue	Cneo AK release
C[C@@H]1CN([C@@H](C)CO)C(=O)Cc2cc(NS(C)(=O)=O)ccc2O[C@@H]1CN(C)C(=O)NC1CCCCC1	-15	x	4
C[C@H](CO)N1C[C@H](C)[C@H](CN(C)S(=O)(=O)c2ccccc2)OCCCC[C@H](C)Oc2ccc(NC(=O)NC3CCCCC3)cc2C1=O	x	x	0
Cc1cc(SCC(=O)c2cccs2)nc2c(C)cccc12	14	-18	2
CCOC(=O)C1CCN(C(=O)c2cccs2)CC1	x	-8	x
Cc1ccc(S(=O)(=O)Nc2ccc3c(c2)CC(=O)N([C@@H](C)CO)C[C@@H](C)[C@H](CN(C)Cc2ccc(C(F)(F)F)cc2)O3)cc1	69*	x	x
Cc1cccc(Nc2nc(-c3ccncc3)cs2)c1	x	14	x
O=C(C[C@@H]1CC[C@@H](NS(=O)(=O)c2ccc(F)cc2)[C@@H](CO)O1)N1CCC(Cc2ccccc2)CC1	2	x	0
CNC[C@@H]1OCCCC[C@H](C)Oc2ccc(NS(=O)(=O)c3ccc(C)cc3)cc2C(=O)N([C@H](C)CO)C[C@H]1C	5	x	43
COc1ccc(-c2cc(=O)oc3cc(OC(C)C(=O)NCCCn4ccnc4)ccc23)cc1 (centres undefined)	-1	-15	9
COCC(=O)N(C)C[C@@H]1Oc2ncc(C#Cc3cccnc3)cc2C(=O)N([C@H](C)CO)C[C@@H]1C	-1	x	-13
O=C(C[C@H]1CC[C@H](NC(=O)CN2CCOCC2)[C@@H](CO)O1)NC1CCCCC1	-5	x	-4
COC(=O)N1[C@H](Cc2ccccc2)C=C[C@]1(C)C(=O)NCc1ccccn1	5	-11	2
COCC(=O)Nc1ccc2c(c1)C(=O)N(C)[C@H]1CC[C@@H](CC(=O)NCCc3ccncc3)O[C@H]1CO2	-13	x	5
CO[C@@H]1CN(C)C(=O)c2ccc(NC(=O)c3nc4ccccc4s3)cc2OC[C@@H](C)N(Cc2cncnc2)C[C@H]1C	2	x	-4
N#C/C(C(=O)NCc1ccco1)=C1/SC(Cc2ccc(F)cc2)C(=O)N1c1ccccc1 (centres undefined)	87*	6	-3
O=C(NCCc1ccncc1)[C@@H]1[C@@H](CO)[C@@H]2Cn3c(ccc(-c4ccncc4)c3=O)[C@@H]2N1C(=O)C1CC1	-9	x	2
O=C(NCC[C@@H]1CC[C@H](NC(=O)C2CCCC2)[C@@H](CO)O1)c1ccc(F)cc1	2	x	2
COc1ccc(C(=O)NCC2(c3ccccc3)CCCC2)c(OC)c1	6	-1	4
C[C@H]1CN([C@@H](C)CO)S(=O)(=O)c2ccc(Br)cc2O[C@@H]1CN(C)S(=O)(=O)c1ccc(F)cc1	88*	x	2
CCCN1CCN(C(=O)Nc2ccc(C(=O)OCC)cc2)CC1	109*	-8	-2
O=C(C1CC1)N1C[C@@H]2[C@H](c3ccccc31)[C@H](CO)N2S(=O)(=O)c1ccccc1	1	x	1
Cc1cc(-c2nc3ncccc3o2)ccc1N	100*	-13	0
COc1ccccc1NC(=O)N[C@H]1CC[C@H](CCNC(=O)Cc2ccccn2)O[C@H]1CO	5	x	5
Cc1ccc(NC(=O)CCNS(=O)(=O)c2ccc3[nH]c(=O)oc3c2)cc1F	111*	-11	1
CCNC(=O)C[C@@H]1CC[C@@H]2[C@H](COC[C@@H](O)CN2C(=O)c2cc(Cl)cc(Cl)c2)O1	-4	x	-1
CC(C)NC(=O)N1C[C@@H]2[C@H](c3ccccc31)[C@@H](CO)N2C(=O)c1ccccn1	-21	x	-9

Compound activity deposited in PubChem BioAssay by Broad Institute.
